Columns and labels:
[1] = Inhibition of bacterial NDM1 expressed in Escherichia coli BL21(DE3) using cefazolin as substrate by spectrometric method; set-up: species or system Bacteria
Method in brief: (§1)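 Purified enzymes, overexpressed and purified by earlier methods, assayed under steady-state conditions by UV spectrometry in 50 mM Tris, pH 7.0. Substrate for NDM-1, VIM-2 and L1 was cefazolin (50 µM), read at 262 nm. Substrate for ImiS was imipenem (60 µM), read at 300 nm. Inhibitor varied 0–50 µM; IC50 is the concentration giving 50% loss of activity.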

[2] = tested on: Bacteria; assay: Inhibition of bacterial ImiS expressed in Escherichia coli BL21(DE3) at 50 uM using imipenem as substrate by spectrometric method relative to control
[3] = Inhibition of bacterial L1 expressed in Escherichia coli BL21(DE3) using cefazolin as substrate by spectrometric method; set-up: species or system Bacteria; method in brief: as §1
[4] = tested on: Bacteria; assay: Inhibition of bacterial VIM2 expressed in Escherichia coli BL21(DE3) at 50 uM using cefazolin as substrate by spectrometric method relative to control
[5] = tested on: Bacteria; assay: Inhibition of bacterial NDM1 expressed in Escherichia coli DH10B assessed as potentiation of cefazolin-induced antibacterial activity by measuring cefazolin MIC at 32 ug/ml after 16 hrs by broth micro-dilution method (reference value: 8 ug/ml)
[6] = tested on: Bacteria; assay: Inhibition of bacterial VIM2 expressed in Escherichia coli DH10B assessed as potentiation of cefazolin-induced antibacterial activity by measuring cefazolin MIC at 32 ug/ml after 16 hrs by broth micro-dilution method (reference value: 512 ug/ml)
[7] = tested on: Bacteria; assay: Inhibition of bacterial ImiS expressed in Escherichia coli DH10B assessed as potentiation of imipenem-induced antibacterial activity by measuring imipenem MIC at 32 ug/ml after 16 hrs by broth micro-dilution method (reference value: 2 ug/ml)
[8] = tested on: Bacteria; assay: Inhibition of bacterial L1 expressed in Escherichia coli DH10B assessed as potentiation of cefazolin-induced antibacterial activity by measuring cefazolin MIC at 32 ug/ml after 16 hrs by broth micro-dilution method (reference value: 32 ug/ml)
Method in brief: (§2)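 Dose-dependent cefazolin MIC assay against E. coli DH10B expressing L1 from a pBCSK plasmid, with varied inhibitor doses up to 256 µg/mL. Fold decrease in MIC was taken relative to cefazolin alone. Medium pH was monitored during the assay.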

[9] = tested on: Bacteria; assay: Inhibition of bacterial NDM1 expressed in Escherichia coli BL21(DE3) at 50 uM using cefazolin as substrate by spectrometric method relative to control
[10] = Inhibition of bacterial VIM2 expressed in Escherichia coli BL21(DE3) using cefazolin as substrate by spectrometric method; set-up: species or system Bacteria; method in brief: as §1
[11] = Inhibition of bacterial ImiS expressed in Escherichia coli BL21(DE3) using imipenem as substrate by spectrometric method; set-up: species or system Bacteria; method in brief: as §1
[12] = tested on: Bacteria; assay: Inhibition of bacterial NDM1 expressed in Escherichia coli DH10B assessed as potentiation of cefazolin-induced antibacterial activity by measuring fold reduction in cefazolin MIC at 32 ug/ml after 16 hrs by broth micro-dilution method relative to cefazolin alone
[13] = tested on: Bacteria; assay: Inhibition of bacterial VIM2 expressed in Escherichia coli DH10B assessed as potentiation of cefazolin-induced antibacterial activity by measuring fold reduction in cefazolin MIC at 32 ug/ml after 16 hrs by broth micro-dilution method relative to cefazolin alone
[14] = tested on: Bacteria; assay: Inhibition of bacterial L1 expressed in Escherichia coli DH10B assessed as potentiation of cefazolin-induced antibacterial activity by measuring fold reduction in cefazolin MIC at 32 ug/ml after 16 hrs by broth micro-dilution method relative to cefazolin alone; method in brief: as §2
[15] = Cytotoxicity against mouse L929 cells assessed as cell viability up to 200 uM after 48 hrs by CCK8 assay relative to control; type: cell-based; conditions: read-out: Activity
Method in brief: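 Mouse fibroblast L929 cells exposed to inhibitors at 12.5, 25, 50, 100, 200 and 400 µM working concentrations; percentage of cells maintaining viability measured.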

| SMILES | IC50 [1] [µM] | inhibition [2] [%] | IC50 [3] [µM] | inhibition [4] [%] | MIC [5] [µg/mL] | MIC [6] [µg/mL] | MIC [7] [µg/mL] | MIC [8] [µg/mL] | inhibition [9] [%] | IC50 [10] [µM] | IC50 [11] [µM] | fold change (FC) [12] | fold change (FC) [13] | fold change (FC) [14] | viability at 48 h [15] [%] |
| --- | --- | --- | --- | --- | --- | --- | --- | --- | --- | --- | --- | --- | --- | --- | --- |
| COc1ccc(/C=C2\SC(=S)N(CC(=O)O)C2=O)cc1 | 25.1 | < 50 | 0.6 | < 50 | 4 | 512 | 2 | 8 |  |  |  |  |  |  |  |
| O=C(O)CN1C(=O)/C(=C/c2ccccc2)SC1=S |  | < 50 | 0.32 | < 50 | 8 | 256 | 2 | 8 | < 50 |  |  |  |  |  |  |
| O=C(O)CN1C(=O)/C(=C/c2ccc(C(F)(F)F)cc2)SC1=S | 14.3 | < 50 | 0.11 |  | 4 | 256 | 1 | 8 |  | 12.7 |  |  |  |  |  |
| O=C(O)CN1C(=O)/C(=C/c2ccc(F)cc2)SC1=S | 15.4 | < 50 | 0.2 |  | 4 | 256 | 2 | 8 |  | 14.4 |  |  |  |  |  |
| O=C(O)c1ccc(N2C(=O)/C(=C/c3ccc(Cl)cc3Cl)SC2=S)cc1 | 10.6 |  | 0.03 |  | 1 | 128 | 1 | 8 |  | 3.5 | 7.6 | 4 to 8 | 4 |  |  |
| COc1ccc(/C=C(\S)C(=O)O)cc1 |  | < 50 | 0.32 |  | 16 | 256 | 2 | 16 | < 50 | 4.7 |  |  |  |  |  |
| O=C(O)CN1C(=O)/C(=C/c2ccc([N+](=O)[O-])cc2[N+](=O)[O-])SC1=S |  | < 50 | 0.1 | < 50 | 8 | 512 | 1 | 4 | < 50 |  |  |  |  | 8 | 80 |
| O=C(O)CN1C(=O)/C(=C/c2ccccc2[N+](=O)[O-])SC1=S | 27.4 | < 50 | 0.22 |  | 4 | 256 | 2 | 4 |  | 16.8 |  |  |  | 8 | 80 |
| O=C(O)c1ccc(N2C(=O)/C(=C/c3cccc4ccccc34)SC2=S)cc1 |  |  | 0.1 | < 50 | 8 | 512 | 1 | 8 | < 50 |  | 6.9 |  |  |  |  |
| O=C(O)c1ccc(N2C(=O)/C(=C/c3ccc4ccccc4c3)SC2=S)cc1 |  |  | 0.12 |  | > 64 | 128 | 1 | 8 | < 50 | 1.9 | 16.5 |  | 4 |  |  |
| O=C(O)CN1C(=O)/C(=C/c2ccc3ccccc3c2)SC1=S |  | < 50 | 0.37 | < 50 | 16 | 512 | 2 | 8 | < 50 |  |  |  |  |  |  |
| O=C(O)CN1C(=O)/C(=C/c2ccc(Cl)cc2)SC1=S |  | < 50 | 0.22 |  | 8 | 512 | 2 | 8 | < 50 | 15.3 |  |  |  |  |  |
| O=C(O)c1ccc(N2C(=O)/C(=C/c3ccc(Cl)cc3)SC2=S)cc1 | 12.2 |  | 0.07 |  | 1 | 128 | 1 | 8 |  | 3.6 | 7.7 | 4 to 8 | 4 |  |  |
| O=C(O)c1ccc(N2C(=O)/C(=C/c3ccc(F)cc3)SC2=S)cc1 | 8.4 |  | 0.08 |  | 2 | 256 | 1 | 8 |  | 6.9 | 3.6 |  |  |  |  |
| O=C(O)CN1C(=O)/C(=C/c2ccccn2)SC1=S |  |  | 0.16 | < 50 | 8 | 512 | 2 | 8 | < 50 |  | 19.1 |  |  |  |  |
| O=C(O)c1ccc(N2C(=O)/C(=C/c3ccc(C(F)(F)F)cc3)SC2=S)cc1 | 10.6 |  | 0.07 |  | 4 | 128 | 1 | 8 |  | 2.36 | 7.8 |  | 4 |  |  |
| O=C(O)c1ccc(N2C(=O)/C(=C/c3ccccc3)SC2=S)cc1 | 8.7 |  | 0.21 | < 50 | 1 | 512 | 1 | 8 |  |  | 18.3 | 4 to 8 |  |  |  |
| O=C(O)c1ccc(N2C(=O)/C(=C/c3ccco3)SC2=S)cc1 | 0.69 | < 50 | 0.18 | < 50 | 4 | 512 | 1 | 8 |  |  |  |  |  |  |  |
| O=C(O)c1ccc(N2C(=O)/C(=C/c3cccs3)SC2=S)cc1 | 14.3 | < 50 | 0.59 | < 50 | 4 | 512 | 1 | 8 |  |  |  |  |  |  |  |
| O=C(O)CN1C(=O)/C(=C/c2cccs2)SC1=S |  | < 50 | 0.77 | < 50 | 8 | 512 | 2 | 8 | < 50 |  |  |  |  |  |  |
| O=C(O)CN1C(=O)/C(=C/c2cccc3ccccc23)SC1=S |  | < 50 | 0.28 |  | 8 | 512 | 1 | 8 | < 50 | 27.9 |  |  |  |  |  |
| O=C(O)c1ccc(N2C(=O)/C(=C/c3ccccn3)SC2=S)cc1 | 1.13 | < 50 | 0.21 |  | 2 | 128 | 2 | 8 |  | 0.92 |  | 4 to 8 | 4 |  |  |
| O=C(O)CN1C(=O)/C(=C/c2ccc(Cl)cc2Cl)SC1=S | 21.5 | < 50 | 0.08 |  | 4 | 256 | 4 | 16 |  | 25.1 |  |  |  |  |  |
| O=C(O)CN1C(=O)/C(=C/c2ccco2)SC1=S | 47 | < 50 | 1.7 | < 50 | 8 | 512 | 2 | 8 |  |  |  |  |  |  |  |
